System: T. cruzi CAI/72 in BESM cells, trypomastigote emergence microscopy
Assay: cidal versus static activity on T. cruzi, late-stage follow-up, mechanism study for T. cruzi inhibitor project, imaging, CAI/72 strain, BESM host cells, 20-day treatment (AID 651877)
Details: stronger effect = higher value
Procedure, shortened: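 Material: BESM cells infected with T. cruzi CAI/72. Schedule: 20-day dosing every other day, then 38-day withdrawal. Signal: daily light microscopy of trypomastigote emergence. Evaluation: trypomastigote emergence timing, absence indicating cure, delay indicating static effect.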

`C[C@H]1CN([C@@H](C)CO)C(=O)c2cccc(NC(=O)c3ccncc3)c2O[C@@H]1CN(C)Cc1ccc(Oc2ccccc2)cc1` gave a day of emergence (at 0.25 µM) of 4 days and a normalised slope vs benznidazole of 70.
Compound `C[C@@H]1CN([C@@H](C)CO)C(=O)c2cccc(NC(=O)c3ccncc3)c2O[C@H]1CN(C)Cc1cccc(Cl)c1` has a day of emergence (at 0.25 µM) of 4 days, a day of emergence (at 0.74 µM) of 17 days and a day of emergence (at 2.2 µM) of 18 days. The normalised slope vs benznidazole was 6.
Compound `C[C@@H]1CN([C@@H](C)CO)C(=O)c2cccc(NC(=O)c3ccncc3)c2O[C@H]1CN(C)Cc1ccc(Cl)cc1` has a day of emergence (at 0.25 µM) of 4 days, a day of emergence (at 0.74 µM) of 15 days and a day of emergence (at 2.2 µM) of 17 days. For the same compound, the normalised slope vs benznidazole was 6.
In the case of `C[C@H](CO)N1C[C@H](C)[C@H](CN(C)Cc2ccc(Oc3ccccc3)cc2)Oc2c(NC(=O)c3ccncc3)cccc2C1=O`, the day of emergence (at 0.25 µM) is reported as 4 days and the normalised slope vs benznidazole is reported as 70.
In the case of `C[C@H]1CN([C@@H](C)CO)C(=O)c2cccc(NC(=O)c3ccncc3)c2O[C@H]1CN(C)Cc1ccc(Oc2ccccc2)cc1`, the day of emergence (at 0.25 µM) is reported as 4 days and the normalised slope vs benznidazole is reported as 70.
`CC(C)N1C[C@@H](C)[C@H](CN(C)Cc2cccc(Oc3ccccc3)c2)Oc2c(NC(=O)c3ccncc3)cccc2C1=O` gave a day of emergence (at 0.25 µM) of 18 days and a normalised slope vs benznidazole of 66.
`C[C@@H]1CN([C@H](C)CO)C(=O)c2cccc(NC(=O)c3ccncc3)c2O[C@H]1CN(C)Cc1ccccc1` was tested, and the day of emergence (at 0.25 µM) was 4 days and the normalised slope vs benznidazole was 70.
With `O=C(Cn1ccnc1[N+](=O)[O-])NCc1ccccc1` the day of emergence (at 0.25 µM) was -14 days, the day of emergence (at 0.74 µM) was 1 days and the day of emergence (at 2.2 µM) was 6 days. The normalised slope vs benznidazole was 8.
`C[C@@H]1CN([C@H](C)CO)C(=O)c2cccc(NC(=O)c3ccncc3)c2O[C@H]1CN(C)Cc1ccc(Oc2ccccc2)cc1` was tested, and the day of emergence (at 0.25 µM) was 4 days, the day of emergence (at 0.74 µM) was 30 days and the day of emergence (at 2.2 µM) was over 37 days. The normalised slope vs benznidazole was 5.6.
Work on `C[C@@H]1CN([C@@H](C)CO)C(=O)c2cccc(NC(=O)c3ccncc3)c2O[C@H]1CN(C)Cc1ccc(Oc2ccccc2)cc1` yielded a day of emergence (at 0.25 µM) of 4 days, a day of emergence (at 0.74 µM) of over 37 days and a normalised slope vs benznidazole of 20.
